Screening results: PubChem, The Scripps Research Institute Molecular Screening Center
ABHD4 inh: inhibits mouse alpha/beta hydrolase domain 4 | hit rate 0.54% among 370,000 | inhibition, % at 8.92 µM | purified mABHD4, FP-Rh probe fluorescence polarization | Q8VD66;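 active = inhibition exceeding the mean over every tested compound plus 3 SD, cut at about 30% in these data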
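assay system = mABHD4 protein | compound dosing = single nominal dose of 8.92 µM, 0.89% DMSO final | read-out basis = percent inhibition of probe binding, normalized to plate controls | schedule = Enzyme–compound pre-incubation 45 min, then probe 60 min, both 25 °C | detection = fluorescence polarization, excitation 525 nm, emission 598 nm, BODIPY TMR filters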
SIAE primary: human SIAE inhibition, primary screen. inhibition, % at 9.66 µM. SIAE FP-Rh probe binding, fluorescence polarization. hit rate 0.69% among 370,000. Q9HAT2;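 active = inhibition above a cutoff: mean of compounds within the control limits plus 3 SD of those, cut at about 17% in these data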
Target sequence (Q9HAT2 whole entry, looked up): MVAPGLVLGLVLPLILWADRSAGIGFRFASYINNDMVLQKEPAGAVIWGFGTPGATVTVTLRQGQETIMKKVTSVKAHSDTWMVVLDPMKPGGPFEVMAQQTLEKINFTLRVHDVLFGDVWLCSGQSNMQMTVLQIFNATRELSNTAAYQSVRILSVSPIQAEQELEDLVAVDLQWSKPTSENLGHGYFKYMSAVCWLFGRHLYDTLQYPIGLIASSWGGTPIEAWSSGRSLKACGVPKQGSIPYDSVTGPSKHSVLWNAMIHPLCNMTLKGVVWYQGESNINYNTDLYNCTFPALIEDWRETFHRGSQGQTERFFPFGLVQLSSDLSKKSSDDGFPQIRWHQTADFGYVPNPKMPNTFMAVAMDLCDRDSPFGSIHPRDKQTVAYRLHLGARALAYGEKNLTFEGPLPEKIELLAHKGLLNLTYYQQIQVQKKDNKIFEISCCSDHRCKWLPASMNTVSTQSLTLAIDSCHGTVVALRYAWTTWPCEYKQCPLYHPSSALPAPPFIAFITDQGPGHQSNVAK
HTRA1 inh: blocks human HTRA1 serine peptidase | hit rate 0.5% among 340,000 | recombinant HTRA1, FP-rhodamine activity-based probe, fluorescence polarization | Q92743 | AID 504803 | inhibition, % at 5.96 µM; in the data active = inhibition above about 36%
TCR-CD3 inh: blocks the human TCR-CD3 interaction. AID 651800. TAMRA-labeled TCR probe fluorescence, biochemical. inhibition, % at 9.4 µM. hit rate 0.37% among 360,000; in the data active = inhibition above about 19%;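 note: recombinant mutant TCR 2C K166C tagged with TAMRA read by polarization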
PRMT1 inh: inhibitors of human PRMT1; Q99873; recombinant PRMT1, activity-based probe fluorescence polarization; inhibition, % at 2.79 µM; hit rate 1.3% among 370,000; AID 652257;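 active = inhibition above about 21% made by adding two undisclosed values, limit read from the data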
PRMT1 inh conf: confirmation of human PRMT1 inhibitors; shares compounds with PRMT1 inh; recombinant His-PRMT1, activity-based probe fluorescence polarization; inhibition, % at 2.79 µM; hit rate 42% among 3,300;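 active = mean inhibition across replicates above the hit cutoff derived for the earlier primary screen, cut at about 22% in these data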
Numbers stand for hits; . = inactive; / = no result given. Shown are actives, neighbours in structure and some others; about 2.6% of the full set was active somewhere.

SMILES	ABHD4 inh	SIAE primary	HTRA1 inh	TCR-CD3 inh	PRMT1 inh	PRMT1 inh conf
COC(=O)C1CN(Cc2cn(Cc3ccc(F)cc3)nn2)CCS(=O)(=O)N1Cc1ccc(F)cc1 (stereo not given)	.	.	/	/	.	/
COc1ccccc1N1CCN(CC(O)COc2ccc(C)cc2C)CC1 (stereo not given)	.	.	.	.	.	/
COc1cccc(NC(=O)Nc2cccs2)c1	.	.	.	.	.	/
Cc1ccc(-c2cc(C(=O)Nc3ccccc3C(N)=O)c3ccccc3n2)o1	.	.	/	.	64.6	27.8
COc1ccc(CCNC(=O)CC2SC(=NCCc3ccccc3)NC2=O)cc1 (stereo not given)	.	.	.	.	26.1	.
CCC[C@@H](CN1CCC[C@H]1CN1C(N)=NC[C@@H]1Cc1ccccc1)N1C[C@@H](Cc2ccccc2)N(CCCC2CCCC2)C1=N	/	/	.	/	/	/
S=c1[nH]cc(-c2ccccc2)n1-c1ccccc1	.	.	.	.	34	.
O=C(CC(SCCO)c1ccc2c(c1)OCO2)c1cccs1 (stereo not given)	.	.	.	.	29.9	31.8
Cc1c(N)cccc1N	.	.	.	.	.	/
Cc1ccc(-c2csc(NC(=O)Cc3ccc(F)cc3)n2)o1	.	.	.	.	41	43
C=CCN1C(=O)[C@@H](CC(=O)NCCCC)[C@]2(C(=O)OCC)CCCCC/C=C/12	.	.	/	/	.	/
CCCOC(=O)C1=C(C)N(C)C(=O)NC1c1cc2c(cc1[N+](=O)[O-])OCO2 (stereo not given)	.	.	.	.	26.9	22.0
O=[N+]([O-])c1cc(-c2ncccn2)c([N+](=O)[O-])s1	.	.	.	.	28.1	36.5
CCCCCCC/C=C(\C)[C@@H](O)[C@@H](C)C(=O)N1CCC[C@@H]1C(=O)O[C@H](C(=O)O[C@@H](C)C(=O)O)[C@@H](C)CC	.	.	/	/	.	/
Cc1ccc(-c2cc(C(=O)Nc3cccnc3)c3ccccc3n2)o1	.	.	.	.	46	.
N#CC1=C2SCN(Cc3ccco3)CN2C(=O)CC1c1c(F)cccc1Cl (stereo not given)	.	.	.	.	52	.
Cc1c(Cl)cccc1NC(CC(=O)c1ccccc1)C(=O)OCC(=O)c1cccs1 (stereo not given)	.	.	.	.	62.9	.
O=C(/C=C/c1ccco1)N(Cc1ccc(Cl)cc1)C1CCS(=O)(=O)C1 (stereo not given)	.	.	.	.	28	.
Cc1ccc(CN2CCCCC(NC(=O)c3ccccc3)C2=O)cc1 (stereo not given)	.	.	/	/	.	/
O=C(NC(Cc1ccccc1)C(=O)O)/C(=C\c1ccco1)NC(=O)c1ccc(Br)cc1 (stereo not given)	.	.	.	.	35	.
C[C@@H]1CCN(C2CC2)S(=O)(=O)c2c(cccc2N2CCC[C@H]2C)O1	.	.	/	/	.	/
O=C1Nc2cccnc2Sc2ccccc21	.	.	.	.	.	/
CCOC(=O)C1CSC2(CCC(c3ccccc3)CC2)N1 (stereo not given)	.	.	.	.	48	28
O=S(=O)(CCSc1nc2ccccc2o1)c1nc2ccccc2s1	.	.	.	.	.	/
CCN=C1SC(CC(=O)NCCc2ccc(OC)c(OC)c2)C(=O)N1CC (stereo not given)	.	.	.	.	31.9	.
SMILES	ABHD4 inh	SIAE primary	HTRA1 inh	TCR-CD3 inh	PRMT1 inh	PRMT1 inh conf
O=C(O)c1ccc(S(=O)(=O)Cc2ccccc2)cc1	.	.	.	.	25	.
CCOC(=O)C(Sc1nn(C)c(=S)s1)C(C)=O (stereo not given)	.	.	.	.	36.3	.
C[C@H]1Cn2nnc(-c3ccccc3)c2Cn2c3ccccc3c(=O)n21	.	.	/	/	.	/
Cc1nnc(SCC2=C(C(=O)O)N3C(=O)C(NC(=O)Cn4ncc(Cl)c4C)C3SC2)s1 (stereo not given)	.	.	.	.	50.1	36.8
Cc1c(Cl)cccc1NC(CC(=O)c1ccccc1)C(=O)O (stereo not given)	.	.	.	.	34.8	.
CN(c1ncc(C(F)(F)F)cc1Cl)N1C(=O)C2ONC3(C(=O)CC(C)(C)CC3=O)C2C1=O (stereo not given)	.	.	.	.	72	.
CCCOc1ccc(CNC(=O)c2ccc3c(c2)N(CC)CCS3)cc1	.	.	.	.	27.5	.
CC(C)n1c(CNC(=O)c2ccccc2F)nnc1SCC(=O)NC1CCCCC1	.	.	.	.	33	.
O=[N+]([O-])c1cccc(I)c1	.	.	/	.	.	/
O=C(Oc1c(Cl)cc(Cl)c2cccnc12)N1CCOCC1	.	.	.	.	.	/
Cc1ccc2nc(CN(C)C(=O)[C@H](CCc3ccccc3)NC(=O)[C@H]3O[C@@H](n4cnc5c(N)ncnc54)[C@H](O)[C@@H]3O)[nH]c2c1	.	.	/	.	.	/
O=C(/C=C/c1ccc(Cl)cc1)N1CCN(c2ccc(Cl)cc2[N+](=O)[O-])CC1	.	.	.	.	.	/
COc1ccccc1CCn1cnc(-c2ccccc2)c1CC(C)C	.	.	/	.	.	/
Nc1[nH]c(C(=O)c2ccc(Br)cc2)c(-c2ccc(Cl)cc2Cl)c1C(=O)NCCc1c[nH]c2ccccc12	.	.	/	.	.	/
CS(=O)(=O)N1CCN(c2ccc([N+](=O)[O-])c(SCc3ccco3)c2)CC1	.	.	/	.	33.0	.
O=C1C=CC(=O)N1CCCCCCCCCCN1C(=O)C=CC1=O	.	.	.	.	82	98
CCCOc1ccc2[nH]c(C(=O)N/N=C/c3cc(OC)c(OC)c(OC)c3)cc2c1	.	.	.	.	.	/
CCc1ccccc1N1CSC2=C(C#N)C(c3cc(OC)c(OC)cc3OC)CC(=O)N2C1 (stereo not given)	.	.	.	.	62	79
O=C(/C=C/c1ccco1)NCC1COc2ccccc2O1 (stereo not given)	.	.	.	.	32.7	.
CCOC(=O)C1CCN(C(=O)CCC(=O)NNc2nc3ccccc3c3nc(C)nn23)CC1	.	.	.	.	.	/
O=[N+]([O-])c1cccc(-c2ccc(/C=N/NC(=S)Nc3ccccc3)o2)c1	.	.	.	.	.	/
COC(=O)c1c(NC(=O)CN2CCC3(O)CCCCC3C2c2ccc(OC)cc2OC)sc(C)c1C (stereo not given)	.	.	.	.	30	.
Cc1cc(C)cc(OCC(C)CN2CCC(C(O)(c3ccccc3)c3ccccc3)CC2)c1 (stereo not given)	.	.	/	/	.	/
COC(=O)C1CN(Cc2cn(Cc3ccc(C)cc3)nn2)CCS(=O)(=O)N1Cc1ccc(F)cc1 (stereo not given)	.	.	/	/	.	/
COC(=O)C1CN(Cc2cn(Cc3ccccc3)nn2)CCS(=O)(=O)N1Cc1ccc(C)cc1 (stereo not given)	.	.	/	/	.	/
SMILES	ABHD4 inh	SIAE primary	HTRA1 inh	TCR-CD3 inh	PRMT1 inh	PRMT1 inh conf
CCN1CCSc2ccc(C(=O)NCc3cccc(F)c3)cc21	.	.	.	.	.	/
Cc1ccc(CSc2nnc(-c3cc(-c4ccc(F)cc4)n[nH]3)n2N)cc1	.	.	/	/	.	/
FC(F)(F)c1nc2ccccc2nc1N/N=C\c1ccccc1	.	.	.	.	25	.
O=C1CN(CC(=O)Nc2cccc(Cl)c2Cl)c2ccccc2N1	.	.	.	.	52	76
Cc1cc(Cl)ccc1OCC(=O)N/N=C/c1ccc[nH]1	.	.	/	/	.	/
Cc1nnc(SC2CC(=O)N(c3ccccc3)C2=O)s1 (stereo not given)	.	.	.	.	78	70
CCOC(=O)C1CCCN(C2CC(=O)N(c3ccccc3)C2=O)C1 (stereo not given)	.	.	.	.	57	.
